Reference: ChEMBL document CHEMBL1127375, “Nucleic acid related compounds. 84. Synthesis of 6'-(E and Z)-halohomovinyl derivatives of adenosine, inactivation of S-adenosyl-L-homocysteine hydrolase, and correlation of anticancer and antiviral potencies with enzyme inhibition” (J Med Chem, 1994)
In brackets after ≈: the same amount, converted by molar mass.

Experiments:
[1] = tested on: CCRF-CEM; experiment: Tested for in vitro cytostatic activity against CEM cells; format: functional, cell-based; settings: Homo sapiens
Method in brief: (§1)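 Cells seeded at 5 × 10^5/mL (murine L1210 leukemia, FM3A mammary carcinoma) or 7.5 × 10^5/mL (human Molt-4 clone 8, CEM) and exposed to varying compound concentrations. Incubation at 37 °C in humidified CO2 was 2 days for L1210/FM3A and 3 days for Molt-4/CEM. Viable cells were Coulter-counted; IC50 is the concentration reducing viable cell number by 50%. Means of at least two to three determinations.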

[2] = tested on: E6SM; experiment: Tested for the antiviral activity against HSV-1 (KOS) in human E6SM cells; format: functional
Method in brief: (§2)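 Confluent E6SM, HeLa or Vero cultures were inoculated with 100 CCID50 of virus and allowed 1 h adsorption. Residual virus was removed, then cells were incubated with compound at 400, 200, 100 … μg/mL. Virus-induced cytopathicity was scored once complete in untreated infected controls. MIC is the minimum inhibitory concentration.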

[3] = tested on: E6SM; experiment: Tested for the antiviral activity against HSV-2 in Human E6SM cells; format: functional; method in brief: as §2
[4] = tested on: E6SM; experiment: Tested for the antiviral activity against Vaccinia virus in human E6SM cells; format: functional; method in brief: as §2
[5] = tested on: E6SM; experiment: Tested for the antiviral activity against Vesicular stomatitis virus in human E6SM cells; format: functional; method in brief: as §2
[6] = tested on: E6SM; experiment: Tested for the minimum cytotoxic concentration against E6SM cells; format: functional; settings: Homo sapiens
Method in brief: (§3)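 Uninfected E6SM, HeLa or Vero cultures were incubated with serial compound concentrations (400, 200, 100 … μg/mL). Cytotoxicity was judged as microscopically detectable alteration of normal cell morphology. The value is the minimum concentration causing this alteration.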

[7] = tested on: FM3A; experiment: Tested for in vitro cytostatic activity against murine mammary carcinoma (FM3A); format: functional, cell-based; settings: Mus musculus; method in brief: as §1
[8] = tested on: HeLa; experiment: Tested for the antiviral activity against Coxsackie B4 virus in human HeLa cells; format: functional; method in brief: as §2
[9] = tested on: HeLa; experiment: Tested for the antiviral activity against Vesicular stomatitis virus in human HeLa cells; format: functional; method in brief: as §2
[10] = tested on: HeLa; experiment: Tested for the minimum cytotoxic concentration against HeLa cells; format: functional; settings: Homo sapiens; method in brief: as §3
[11] = tested on: L1210; experiment: Tested for in vitro cytostatic activity against murine leukemia L1210; format: functional, cell-based; settings: Mus musculus; method in brief: as §1
[12] = tested on: MOLT-4; experiment: Tested for in vitro cytostatic activity against Human lymphoblast Molt-4 (Clone8); format: functional, cell-based; method in brief: as §1
[13] = target: T1, Adenosylhomocysteinase (Homo sapiens, UniProt P23526); experiment: Tested for kinetic constant for the inhibition of recombinant human placental S-Adenosyl-L-homocysteine Hydrolase
Target sequence in this assay (P23526 whole entry): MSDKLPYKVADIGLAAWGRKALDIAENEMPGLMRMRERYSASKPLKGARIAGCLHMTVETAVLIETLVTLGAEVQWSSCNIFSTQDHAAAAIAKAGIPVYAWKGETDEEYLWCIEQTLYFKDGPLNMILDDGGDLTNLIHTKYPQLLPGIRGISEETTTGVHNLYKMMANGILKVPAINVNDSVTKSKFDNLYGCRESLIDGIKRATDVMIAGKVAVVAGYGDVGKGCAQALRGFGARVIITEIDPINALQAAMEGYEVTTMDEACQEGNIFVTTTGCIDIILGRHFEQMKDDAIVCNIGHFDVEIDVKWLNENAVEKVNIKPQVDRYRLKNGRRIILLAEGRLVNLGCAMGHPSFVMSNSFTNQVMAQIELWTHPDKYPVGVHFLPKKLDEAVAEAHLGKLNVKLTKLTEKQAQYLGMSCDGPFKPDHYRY

[14] = tested on: Vero; experiment: Tested for the minimum cytotoxic concentration against Vero cells; format: functional; settings: Chlorocebus sabaeus; method in brief: as §3
[15] = tested on: Vero; experiment: Tested for the antiviral activity against Parainfluenza-3 virus in simian Vero cells; format: functional; settings: Chlorocebus sabaeus; method in brief: as §2
[16] = tested on: Vero; experiment: Tested for the antiviral activity against forest virus in simian Vero cells; format: functional; settings: Chlorocebus sabaeus; method in brief: as §2
[17] = tested on: Vero; experiment: Tested for the antiviral activity against Sindbis virus in simian Vero cells; format: functional; settings: Chlorocebus sabaeus; method in brief: as §2
[18] = tested on: Vero; experiment: Tested for the antiviral activity against reovirus-1 in simian Vero cells; format: functional; settings: Chlorocebus sabaeus; method in brief: as §2
[19] = Tested ratio of kinact to that of Ki
Method in brief: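 Purified recombinant human placental AdoHcy hydrolase (10 nM) preincubated with various inhibitor concentrations for various times at 37 °C, pH 7.2, in 50 mM potassium phosphate with 1 mM EDTA. Residual activity was measured in the synthetic direction by adding Ado and homocysteine for 5 min. The reaction was stopped with perchloric acid and AdoHcy quantified by C-18 HPLC at 258 nm. Ki and kinact were derived from 1/Kapp = 1/kinact + Ki/kinact[I].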

[20] = target: T1, Adenosylhomocysteinase
Target sequence in this assay (P23526 2-432 limits assumed): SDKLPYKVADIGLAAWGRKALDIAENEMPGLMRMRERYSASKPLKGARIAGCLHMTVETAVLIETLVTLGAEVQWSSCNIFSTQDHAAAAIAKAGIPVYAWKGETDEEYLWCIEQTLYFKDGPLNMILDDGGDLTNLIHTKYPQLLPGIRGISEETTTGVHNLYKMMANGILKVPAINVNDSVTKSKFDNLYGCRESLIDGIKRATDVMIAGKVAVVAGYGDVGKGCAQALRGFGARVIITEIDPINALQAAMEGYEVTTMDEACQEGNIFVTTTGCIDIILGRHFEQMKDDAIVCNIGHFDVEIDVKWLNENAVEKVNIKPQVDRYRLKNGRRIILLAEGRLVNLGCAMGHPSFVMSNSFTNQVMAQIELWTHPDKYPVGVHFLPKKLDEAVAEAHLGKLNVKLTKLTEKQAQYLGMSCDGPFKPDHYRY

[21] = tested on: E6SM; experiment: Tested for the antiviral activity against HSV-2 in human E6SM cells; format: functional; method in brief: as §2
[22] = tested on: HeLa; experiment: Tested for the antiviral activity against polio-1 virus in human HeLa cells; format: functional; method in brief: as §2
[23] = tested on: MOLT-4; experiment: Tested for in vitro cytostatic activity against human lymphoblast Molt-4 (Clone8); format: functional, cell-based; method in brief: as §1
[24] = tested on: HeLa; experiment: Tested for the antiviral activity against Coxsackie B4 virus in Human HeLa cells; format: functional; method in brief: as §2
[25] = tested on: E6SM; experiment: Tested for the minimum cytotoxic concentration on E6SM cells; format: functional; settings: Homo sapiens; method in brief: as §3
[26] = tested on: HeLa; experiment: Tested for the minimum cytotoxic concentration on HeLa cells; format: functional; settings: Homo sapiens; method in brief: as §3
[27] = tested on: Vero; experiment: Tested for the minimum cytotoxic concentration on Vero cells; format: functional; settings: Chlorocebus sabaeus; method in brief: as §3
[28] = tested on: Vero; experiment: Tested for the antiviral activity against Parainfluenza-3 virus in Simian Vero cells; format: functional; settings: Chlorocebus sabaeus; method in brief: as §2

Compound | IC50 [1] [µM] | MIC [2] [µg/mL] | MIC [4] [µg/mL] | MIC [5] [µg/mL] | MCC [6] [µg/mL] | IC50 [7] [µM] | MIC [8] [µg/mL] | MIC [9] [µg/mL] | MCC [10] [µg/mL] | IC50 [11] [µM] | Ki [13] [µM] | MCC [14] [µg/mL] | MIC [15] [µg/mL] | MIC [16] [µg/mL] | MIC [17] [µg/mL] | MIC [18] [µg/mL] | Ratio [19] | K inact [20] [min⁻¹] | MIC [21] [µg/mL] | IC50 [23] [µM] | also measured
Nc1ncnc2c1ncn2[C@@H]1O[C@H](/C=C/Br)[C@@H](O)[C@H]1O | 56 | 150 (≈ 438 µM) | 20 (≈ 58.5 µM) | 7 (≈ 20.5 µM) | ≥ 200 | 60 | > 100 | 7 (≈ 20.5 µM) | ≥ 200 | 42 | 0.134 | ≥ 200 | > 200 | > 100 | > 100 | > 100 | 0.21 | 0.028 | – | – | MIC [3]: > 100 µg/mL; IC50 [12]: 56 µM
Nc1ncnc2c1ncn2[C@@H]1O[C@H](/C=C/Cl)[C@@H](O)[C@H]1O | 99 | > 200 | 70 (≈ 235 µM) | 70 (≈ 235 µM) | 400 | 160 | > 200 | > 200 | ≥ 200 | 139 | 0.11 | ≥ 200 | > 200 | > 100 | > 100 | > 100 | 0.13 | 0.014 | > 200 | 80 | MIC [22]: > 200 µg/mL
Nc1ncnc2c1ncn2[C@@H]1O[C@H](/C=C\I)[C@@H](O)[C@H]1O | 32 | > 200 | 20 (≈ 51.4 µM) | 7 (≈ 18 µM) | > 200 | 43 | > 200 | 7 (≈ 18 µM) | > 200 | 43 | – | > 200 | > 200 | > 200 | > 200 | 100 (≈ 257 µM) | – | – | > 200 | 21 | –
Nc1ncnc2c1ncn2[C@@H]1O[C@H](/C=C\Cl)[C@@H](O)[C@H]1O | 86 | 70 (≈ 235 µM) | 20 (≈ 67.2 µM) | 20 (≈ 67.2 µM) | ≥ 200 | 164 | > 100 | 70 (≈ 235 µM) | ≥ 200 | 143 | – | ≥ 100 | > 100 | 70 (≈ 235 µM) | 20 (≈ 67.2 µM) | 70 (≈ 235 µM) | – | – | > 100 | 117 | –
Nc1ncnc2c1ncn2C1O[C@H](/C=C/I)[C@@H](O)[C@H]1O (some centres undefined) | 26 | > 100 | 7 (≈ 18 µM) | 2 (≈ 5.14 µM) | ≥ 200 | 15 | > 100 | 7 (≈ 18 µM) | 200 | 15 | 0.096 | ≥ 200 | > 200 | > 200 | > 200 | > 200 | 0.6 | 0.058 | > 100 | 18 | –
Nc1ncnc2c1ncn2C1O[C@H](/C=C/F)[C@@H](O)[C@H]1O (some centres undefined) | 147 | > 200 | 70 (≈ 249 µM) | 100 (≈ 356 µM) | > 200 | 287 | – | > 100 | > 200 | 301 | 1.3 | > 200 | 150 (≈ 533 µM) | – | 200 (≈ 711 µM) | 70 (≈ 249 µM) | 0.008 | 0.01 | 150 (≈ 533 µM) | 266 | MIC [24]: > 100 µg/mL; MIC [22]: 150 µg/mL (≈ 533 µM)
C=C(Br)[C@H]1OC(n2cnc3c(N)ncnc32)[C@H](O)[C@@H]1O (some centres undefined) | 13 | – | – | – | – | 47 | – | – | – | 25 | – | – | – | – | – | – | – | – | – | – | –
Cc1ccc(S(=O)(=O)/C=C/[C@H]2OC(n3cnc4c(N)ncnc43)[C@H](O)[C@@H]2O)cc1 (some centres undefined) | 20 | 20 (≈ 47.9 µM) | 20 (≈ 47.9 µM) | > 100 | – | 208 | > 400 | > 400 | – | 54 | – | – | – | > 400 | > 400 | > 400 | – | – | – | 32 | MIC [3]: 20 µg/mL (≈ 47.9 µM); MCC [25]: 200 µg/mL; MIC [22]: > 400 µg/mL; MCC [26]: > 400 µg/mL; MCC [27]: > 400 µg/mL; MIC [28]: > 400 µg/mL
Nc1ncnc2c1ncn2[C@@H]1O[C@H](/C=C\Br)[C@@H](O)[C@H]1O | 65 | 70 (≈ 205 µM) | 150 (≈ 438 µM) | 150 (≈ 438 µM) | > 200 | 134 | > 200 | 150 (≈ 438 µM) | > 200 | 104 | – | ≥ 200 | 150 (≈ 438 µM) | 150 (≈ 438 µM) | 20 (≈ 58.5 µM) | > 100 | – | – | > 200 | 93 | MIC [22]: > 200 µg/mL
